According to article PMC9524259 (Journal of medicinal chemistry, 2022):
“Also recorded” adds a separate entry of the source.

Columns and labels:
A549 cells [1] = assay: Western blot of TSP levels, A549; assay type: cell-based; settings: 48 h
In short: (§1)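 Cells in 10 cm dishes were treated 48 h with varying concentrations of test compound (0.5% DMSO final) or DMSO alone. HuH6 and MDA-MB-231 were grown in DMEM/10% FBS; A549 in RPMI 1640. Harvested cells were lysed in RIPA with protease/phosphatase inhibitors, on ice for 60 min. Equal protein (15 μg) was run under reducing conditions and blotted to PVDF. Probes were p53, phospho-p53 S6 and S15, Rb, gankyrin, and cyclophilin.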

A549 cells [2] = assay: Cell cycle analysis, A549; assay type: cell-based; settings: 0.3 μM, 72 h
gankyrin [3] = target: T1, gankyrin (Homo sapiens, UniProt O75832); assay: Circular dichroism spectra and thermal denaturation; assay type: binding; settings: for CD spectra: α-helical (secondary structure) content of gankyrin: 100 nM to 1.5 μM compound, minima at 208 and 222 nm; for thermal denaturation of gankyrin monitored at 217 nm: 1.5 μM compound, 5 – 90 °C; for gankyrin precipitation in CD sample (visual examination): in presence of compound
T1 sequence (O75832 1-226): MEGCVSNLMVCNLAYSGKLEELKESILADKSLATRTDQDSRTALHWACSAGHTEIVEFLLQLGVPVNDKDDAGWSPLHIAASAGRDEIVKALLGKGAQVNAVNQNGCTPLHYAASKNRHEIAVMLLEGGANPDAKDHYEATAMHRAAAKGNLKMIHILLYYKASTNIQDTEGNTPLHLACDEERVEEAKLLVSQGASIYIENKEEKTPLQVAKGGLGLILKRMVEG
In short: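 Gankyrin, His6-tagged, was expressed in LB cultures with 1 mM IPTG induction at 25 °C for ~5 h. It was purified by Ni-IMAC, the tag cut with TEV, then dialysed and re-passed over Ni-IMAC. CD was run in 1x PBS, 0.5% DMSO, pH 7.4, in a 1 mm cuvette, with test compound at 100 nM–1.5 μM. Spectra covered 190–260 nm with six accumulations. Thermal melts were read at 217 nm, 5–90 °C, 1 °C/min.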

A549 cells [4] = assay: Clonogenic assay, A549; assay type: cell-based; settings: 0.15 μM, 48 h treatment then 7 days fresh media
In short: (§2)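 Cells were seeded at 125 cells/mL in 6-well plates and left overnight to attach. Test compound was applied at two concentrations for 48 h at 37 °C, then removed. Fresh medium followed, changed every alternate day, for 7 days. Cells were washed in PBS, fixed in 4% paraformaldehyde and stained with 0.2% crystal violet for 1 h. Colonies of >50 cells were counted, and % growth was calculated relative to control; mean ± SD, n = 3.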

A549 spheroids = assay: Live-dead cell assay, A549 spheroids; assay type: cell-based; settings: day 15, both concentrations
In short: (§3)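 Spheroids from the growth study were stained after day 15 with calcein AM (live) and EthD-III (dead). Incubation was 30 min in the dark at room temperature, followed by fluorescence imaging at 4X. Live and dead signal were quantified; mean ± SD, n = 4.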

gankyrin [5] = target: T1, gankyrin; assay: Protein thermal shift; assay type: binding; settings: Table S1
gankyrin in A549 cells = target: T2, gankyrin in A549 cells (Homo sapiens, UniProt O75832); assay: Cellular thermal shift assay; assay type: cell-based; settings: 0.3 μM, 48 h
T2 sequence (O75832 1-226): T1 sequence (O75832 1-226)

A549 cells [6] = assay: Antiproliferative MTT assay, A549; assay type: cell-based; settings: for IC50: read-out: A549 IC50, 72 h with drug, MTT assay
MDA-MB-231 cells [7] = assay: Antiproliferative MTT assay, MDA-MB-231; assay type: cell-based; settings: for IC50: read-out: MDA-MB-231 IC50, 72 h with drug, MTT assay
MDA-MB-231 cells [8] = assay: Clonogenic assay, MDA-MB-231; assay type: cell-based; settings: 48 h treatment then 7 days fresh media
In short: as §2

MDA-MB-231 cells [9] = assay: Western blot of TSP levels, MDA-MB-231; assay type: cell-based; settings: 48 h; for p53 levels: mutant p53
In short: as §1

MDA-MB-231 spheroids = assay: Live-dead cell assay, MDA-MB-231 spheroids; assay type: cell-based; settings: day 15, IC50 and half IC50 concentrations
In short: as §3

HuH6 cells = assay: Western blot of TSP levels, HuH6; assay type: cell-based, human; settings: 48 h (Figure S1)
In short: as §1

[10] = target: T3, gankyrin in MDA-MB-231 cells (Homo sapiens, UniProt O75832); assay: Cellular thermal shift assay; assay type: cell-based; settings: 2 μM, 48 h
T3 sequence (O75832 1-226): T1 sequence (O75832 1-226)
In short: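 Intact MDA-MB-231 cells were treated 48 h with 2 μM test compound (0.5% DMSO final) or DMSO. Cells were split into aliquots and heated separately at 50, 53, 56, 59, 62 and 65 °C. Lysis was in RIPA on ice for 60 min, then lysates were cleared at 15,000 rpm, 15 min, 4 °C. Equal protein was immunoblotted for gankyrin with actin as reference, and melt curves were built; mean ± SD, n = 3.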

MDA-MB-231 cells [11] = assay: Cell cycle analysis, MDA-MB-231; assay type: cell-based; settings: 2 μM, 72 h
In short: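 MDA-MB-231 cells in 10 cm dishes were exposed to 2 μM test compound (0.1% DMSO final) or DMSO alone for 72 h. Harvested cells were normalized, fixed in 70% ethanol at −20 °C overnight, pelleted and stained with a PI kit for 40 min at 37 °C. Analysis was by flow and imaging cytometry; mean ± SD, n = 3.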

COC(=O)c1ccc(-c2cn(CCCC(=O)Nc3ccc(-c4ccccc4)cc3)nn2)cc1 [Compound 51c, Methyl p-{1-[3-(N-4-biphenylylcarbamoyl)propyl]-1H-1,2,3-triazol-4-yl}benzoate]
Rb levels (A549 cells [1]): increased Rb levels | gankyrin levels (A549 cells [1]): remained relatively unchanged | p53 levels (A549 cells [1]): relatively unchanged p53 levels | phosphorylated p53 (Ser6) levels (A549 cells [1]): increase the expression levels of phosphorylated p53 (Ser6) | phosphorylated p53 (Ser15) levels (A549 cells [1]): also increased phosphorylated p53 (Ser15) expression levels | cell population in the S and G2/M phases (A549 cells [2]): significantly decreasing the cell population in the S and G2/M phases | cells in the G0/G1 phase (A549 cells [2]): significant increase in the number of cells in the G0/G1 phase | CD spectra: α-helical (secondary structure) content of gankyrin (gankyrin [3]): weakening of secondary structure content in gankyrin | thermal denaturation of gankyrin monitored at 217 nm (gankyrin [3]): complete denaturation across the entire measured temperature range | gankyrin precipitation in CD sample (visual examination) (gankyrin [3]): only showed marginal precipitation | % colony growth (A549 cells [4]): 61.9% | green intensity (live cells) (A549 spheroids): dose-dependent decrease in green intensity | red intensity (dead cells) (A549 spheroids): increase in red intensity | gankyrin binding by protein thermal shift (gankyrin [5]): effectively bind gankyrin | gankyrin thermal stability (CETSA) (gankyrin in A549 cells): significant ability to decrease gankyrin thermal stability

Methyl p-{4-[3-(p-toluoxy)propyl]-1H-1,2,3-triazol-1-yl}benzoate [Compound 25]
IC50 (A549 cells [6]): > 100 µM | IC50 (MDA-MB-231 cells [7]): > 100 µM

COC(=O)c1ccc(-n2cc(CCCC(=S)Nc3ccc(C)cc3)nn2)cc1 [Compound 21, Methyl p-{4-[3-(p-tolylcarbamthioyl)propyl]-1H-1,2,3-triazol-1-yl}benzoate]
improvement in antiproliferative activity against A549 as compared to cjoc42 (A549 cells [6]): ~10 fold | improvement in antiproliferative activity against MDA-MB-231 as compared to cjoc42 (MDA-MB-231 cells [7]): 8–10 fold

COC(=O)c1ccc(-n2cc(CCCC(=O)Nc3ccc(C)cc3)nn2)cc1 [Compound 20, Methyl p-{4-[3-(N-p-tolylcarbamoyl)propyl]-1H-1,2,3-triazol-1-yl}benzoate]
improvement in antiproliferative activity against MDA-MB-231 as compared to cjoc42 (MDA-MB-231 cells [7]): 8–10 fold

COC(=O)c1ccc(-n2cc(CCCNC(=O)Nc3ccc(C)cc3)nn2)cc1 [Compound 26, Methyl p-(4-{3-[3-(p-tolyl)ureido]propyl}−1H-1,2,3-triazol-1-yl)benzoate]
improvement in antiproliferative activity against MDA-MB-231 as compared to cjoc42 (MDA-MB-231 cells [7]): 8–10 fold

COC(=O)c1ccc(-n2cc(CCCOc3ccc(C)cc3)nn2)cc1 [Compound 33, Methyl p-{4-[3-(p-tolyloxy)propyl]-1H-1,2,3-triazol-1-yl}benzoate]
improvement in antiproliferative activity against MDA-MB-231 as compared to cjoc42 (MDA-MB-231 cells [7]): 8–10 fold

Methyl p-{4-[3-(p-tolylcarbamthioyl)propyl]-1H-1,2,3-triazol-1-yl}benzoate [Compound 24]
IC50 (A549 cells [6]): > 100 µM | IC50 (MDA-MB-231 cells [7]): 82.4 µM

Cc1ccc(NC(=O)CCCn2cc(-c3ccc(C(F)(F)F)cc3)nn2)cc1 [Compound 51b, N-p-Tolyl4-{4-[p-(trifluoromethyl)phenyl]-1H-1,2,3-triazol-1-yl}butyramide]
CD spectra: α-helical (secondary structure) content of gankyrin (gankyrin [3]): enhancement in the 222 nm spectral minimum; also recorded: signal enhancement | thermal denaturation of gankyrin monitored at 217 nm (gankyrin [3]): complete denaturation across the entire measured temperature range | % colony growth (MDA-MB-231 cells [8]; 2.30 μM): 60.3% | Rb levels (MDA-MB-231 cells [9]): increase in Rb levels | gankyrin levels (MDA-MB-231 cells [9]): remained relatively unchanged | p53 levels (MDA-MB-231 cells [9]): relatively unchanged levels of p53 | gankyrin binding by protein thermal shift (gankyrin [5]): effectively bind gankyrin | green fluorescence intensity (live cells) (MDA-MB-231 spheroids): decrease in green intensity (live cells) | red fluorescence intensity (dead cells) (MDA-MB-231 spheroids): increase in red fluorescence intensity (dead cells)

O=C(CCCn1cc(-c2ccc(C(F)(F)F)cc2)nn1)Nc1ccc(-c2ccccc2)cc1 [Compound 51d, N-4-Biphenylyl4-{4-[p-(trifluoromethyl)phenyl]-1H-1,2,3-triazol-1-yl}butyramide]
CD spectra: α-helical (secondary structure) content of gankyrin (gankyrin [3]): weakening of secondary structure content in gankyrin | thermal denaturation of gankyrin monitored at 217 nm (gankyrin [3]): maintained gankyrin’s expected two-state transition but unfolded at an accelerated rate | gankyrin precipitation in CD sample (visual examination) (gankyrin [3]): only showed marginal precipitation | p53 and Rb levels (HuH6 cells): increased levels of both p53 and Rb | % colony growth (MDA-MB-231 cells [8]; 1.0 μM): 72.4% | gankyrin thermal stability (CETSA) [10]: significantly decreased | Rb levels (MDA-MB-231 cells [9]): increase in Rb levels | gankyrin levels (MDA-MB-231 cells [9]): remained relatively unchanged | p53 levels (MDA-MB-231 cells [9]): relatively unchanged levels of p53 | cell population in the G2/M phase (MDA-MB-231 cells [11]): decrease in the cell population in the G2/M phase | cell population in the S phase (MDA-MB-231 cells [11]): relatively unchanged | cells in the G0/G1 phase (MDA-MB-231 cells [11]): significant increase in the number of cells in the G0/G1 phase | gankyrin binding by protein thermal shift (gankyrin [5]): effectively bind gankyrin | green fluorescence intensity (live cells) (MDA-MB-231 spheroids): significant decrease in green fluorescence intensity (live cells) | red fluorescence intensity (dead cells) (MDA-MB-231 spheroids): significant increase in red fluorescence intensity (dead cells)
